Active and inactive are the calls of the source. The calls are words filed in the database; no cut-off is given here.
How the values were obtained:
U-87 MG [1] = assay: Antiproliferative activity against human U87MG cells after 72 hrs by sulforhodamine B assay; format: functional, cell-based, U-87MG ATCC; settings: for inhibition: U-87MG ATCC
How it was run: (§1)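 Sulforhodamine B assay on glioma (U251, U87-MG) and colorectal (HCT-15, SW620) cancer cells. Cells were exposed to a range of compound concentrations for 72 h, then stained with SRB. IC50 values were derived from the dose–response. Doxorubicin served as positive control.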

U-251 = assay: Antiproliferative activity against human U251 cells after 72 hrs by sulforhodamine B assay; format: functional, cell-based; settings: for IC50: U-251, 72 h; how it was run: as §1
HCT-15 = assay: Antiproliferative activity against human HCT15 cells after 72 hrs by sulforhodamine B assay; format: functional, cell-based; settings: for IC50: HCT-15, 72 h; how it was run: as §1
SW-620 = assay: Antiproliferative activity against human SW620 cells after 72 hrs by sulforhodamine B assay; format: functional, cell-based; settings: for IC50: SW-620, 72 h; how it was run: as §1
U-87 MG [2] = assay: Induction of apoptosis in human U87MG cells assessed as bright blue nuclear pyknosis at 20 uM by DAPI staining; format: functional, cell-based; settings: U-87MG ATCC
How it was run: (§2)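 U87-MG glioma cells were exposed to compound at 20 µM for 72 h, then double-stained with DAPI and propidium iodide. Cells were viewed by fluorescence microscopy. Condensed bright-blue DAPI nuclei were scored as apoptotic; red PI-stained cells were scored as necrotic.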

U-87 MG [3] = assay: Induction of apoptosis in human U87MG cells assessed as necrotic cells at 20 uM by PI staining; format: functional, cell-based; settings: U-87MG ATCC; how it was run: as §2
U-87 MG [4] = assay: Induction of apoptosis in human U87MG cells assessed as early apoptotic cells at 20 uM after 72 hrs by annexin V-FITC/PI staining-based flow cytometric analysis (reference value: 3.41%); format: functional, U-87MG ATCC
U-87 MG [5] = assay: Induction of apoptosis in human U87MG cells assessed as late apoptotic cells at 20 uM after 72 hrs by annexin V-FITC/PI staining-based flow cytometric analysis (reference value: 3.23%); format: functional, U-87MG ATCC
U-87 MG [6] = assay: Induction of apoptosis in human U87MG cells assessed as total apoptotic cells at 20 uM after 72 hrs by annexin V-FITC/PI staining-based flow cytometric analysis (reference value: 6.64%); format: functional, U-87MG ATCC
U-87 MG [7] = assay: Induction of apoptosis in human U87MG cells assessed as viable cells at 20 uM after 72 hrs by annexin V-FITC/PI staining-based flow cytometric analysis (reference value: 93.12%); format: functional, U-87MG ATCC; settings: read-out: Activity
U-87 MG [8] = assay: Induction of apoptosis in human U87MG cells assessed as necrotic cells at 20 uM after 72 hrs by annexin V-FITC/PI staining-based flow cytometric analysis (reference value: 0.24%); format: functional, U-87MG ATCC
Staphylococcus aureus = assay: Antimicrobial activity against Staphylococcus aureus after 5 to 12 hrs by micro broth dilution assay; format: functional, organism-based
Escherichia coli = assay: Antimicrobial activity against Escherichia coli after 5 to 12 hrs by micro broth dilution assay; format: functional, organism-based
U-87 MG [9] = assay: Induction of apoptosis in human U87MG cells assessed as early apoptotic cells at 40 uM after 72 hrs by annexin V-FITC/PI staining-based flow cytometric analysis (reference value: 3.41%); format: functional, U-87MG ATCC
U-87 MG [10] = assay: Induction of apoptosis in human U87MG cells assessed as late apoptotic cells at 40 uM after 72 hrs by annexin V-FITC/PI staining-based flow cytometric analysis (reference value: 3.23%); format: functional, U-87MG ATCC
U-87 MG [11] = assay: Induction of apoptosis in human U87MG cells assessed as total apoptotic cells at 40 uM after 72 hrs by annexin V-FITC/PI staining-based flow cytometric analysis (reference value: 6.64%); format: functional, U-87MG ATCC
U-87 MG [12] = assay: Induction of apoptosis in human U87MG cells assessed as viable cells at 40 uM after 72 hrs by annexin V-FITC/PI staining-based flow cytometric analysis (reference value: 93.12%); format: functional, U-87MG ATCC; settings: read-out: Activity
U-87 MG [13] = assay: Induction of apoptosis in human U87MG cells assessed as necrotic cells at 40 uM after 72 hrs by annexin V-FITC/PI staining-based flow cytometric analysis (reference value: […]); format: functional, U-87MG ATCC
U-87 MG [14] = assay: Induction of apoptosis in human U87MG cells assessed as early apoptotic cells at 10 uM after 72 hrs by annexin V-FITC/PI staining-based flow cytometric analysis (reference value: 3.41%); format: functional, U-87MG ATCC
U-87 MG [15] = assay: Induction of apoptosis in human U87MG cells assessed as late apoptotic cells at 10 uM after 72 hrs by annexin V-FITC/PI staining-based flow cytometric analysis (reference value: 3.23%); format: functional, U-87MG ATCC
U-87 MG [16] = assay: Induction of apoptosis in human U87MG cells assessed as total apoptotic cells at 10 uM after 72 hrs by annexin V-FITC/PI staining-based flow cytometric analysis (reference value: 6.64%); format: functional, U-87MG ATCC
U-87 MG [17] = assay: Induction of apoptosis in human U87MG cells assessed as viable cells at 10 uM after 72 hrs by annexin V-FITC/PI staining-based flow cytometric analysis (reference value: 93.12%); format: functional, U-87MG ATCC; settings: read-out: Activity
U-87 MG [18] = assay: Induction of apoptosis in human U87MG cells assessed as necrotic cells at 10 uM after 72 hrs by annexin V-FITC/PI staining-based flow cytometric analysis (reference value: 0.24%); format: functional, U-87MG ATCC

IC50 (U-87 MG [1]) [µM] | IC50 (U-251) [µM] | IC50 (HCT-15) [µM] | IC50 (SW-620) [µM] | SMILES | inhibition (Staphylococcus aureus) | inhibition (Escherichia coli) | further results
0.48 | 12.9 | 4.58 | 0.99 | CC[C@H](C)C(=O)Oc1ccc(/C=C/COC(C)=O)cc1OC | inactive | inactive | inhibition (U-87 MG [1]): Dose-dependent effect; inhibition (U-251): Dose-dependent effect; inhibition (HCT-15): Dose-dependent effect; inhibition (SW-620): Dose-dependent effect; Activity (U-87 MG [2]): Active; Activity (U-87 MG [3]): Active; Activity (U-87 MG [4]): 9.02%; Activity (U-87 MG [5]): 36.12%; Activity (U-87 MG [6]): 45.14%; viability at 20 µM (U-87 MG [7]): 54.5%; Activity (U-87 MG [8]): 0.37%
29.4 | > 50 | 34.6 | 35.5 | COc1cc(/C=C/COC(=O)C(C)C)ccc1OC(=O)C(C)C | inactive | inactive | 
 |  |  |  | CCC(=O)OC/C=C/c1ccc(OC(C)=O)c(OC)c1 | inactive | inactive | 
1.06 | 9.71 | 3.26 | 0.36 | COc1cc(/C=C/COC(C)=O)ccc1OC(C)=O | inactive | inactive | inhibition (U-87 MG [1]): Dose-dependent effect; inhibition (U-251): Dose-dependent effect; inhibition (HCT-15): Dose-dependent effect; inhibition (SW-620): Dose-dependent effect; Activity (U-87 MG [2]): Active; Activity (U-87 MG [3]): Active; Activity (U-87 MG [9]): 21.62%; Activity (U-87 MG [10]): 35.71%; Activity (U-87 MG [11]): 57.33%; viability at 40 µM (U-87 MG [12]): 42.1%; Activity (U-87 MG [13]): 0.57%
 |  |  |  | COc1cc(/C=C/CO)ccc1O | inactive | inactive | 
 |  |  |  | O=C(/C=C/c1ccc(O)c(O)c1)O[C@@H]1C[C@](O)(C(=O)O)C[C@@H](OC(=O)/C=C/c2ccc(O)c(O)c2)[C@H]1O | inactive | inactive | 
15 | 28.1 | 34.1 | 21.9 | CC[C@H](C)C(=O)OC/C=C/c1ccc(OC(C)=O)c(OC)c1 | inactive | inactive | 
 |  |  |  | CC[C@H](C)C(=O)OC/C=C/c1ccc(OC(=O)[C@@H](C)CC)c(OC)c1 | inactive | inactive | 
 |  |  |  | CCCCCCC(=O)OC/C=C/c1ccc(OC(=O)CCCCCC)c(OC)c1 | inactive | inactive | 
 |  |  |  | COc1cc(/C=C/COC(C)=O)ccc1OC(=O)C(C)C | inactive | inactive | 
 |  |  |  | CC(C)[C@H](C)/C=C/[C@@H](C)[C@H]1CCC2=C3C=CC4=CC(=O)CC[C@]4(C)[C@H]3CC[C@@]21C | inactive | inactive | 
 |  |  |  | CCC(=O)Oc1ccc(/C=C/COC(C)=O)cc1OC | inactive | inactive | 
 |  |  |  | COc1cc(/C=C/COC(=O)CC(C)C)ccc1OC(=O)CC(C)C | inactive | inactive | 
28.8 | 52.6 | 29.6 | 47.4 | CCC(=O)OC/C=C/c1ccc(OC(=O)CC)c(OC)c1 | inactive | inactive | 
 |  |  |  | O=C(/C=C/c1ccc(O)c(O)c1)O[C@H]1[C@H](O)C[C@](O)(C(=O)O)C[C@H]1OC(=O)/C=C/c1ccc(O)c(O)c1 | inactive | inactive | 
17.3 | > 50 | 28.8 | 7.85 | CCCC(=O)OC/C=C/c1ccc(OC(=O)CCC)c(OC)c1 | inactive | inactive | 
 |  |  |  | COc1cc(/C=C/C(=O)O)ccc1O | inactive | inactive | 
3.12 | 37.6 | 23.5 | 4.6 | O=c1c(O[C@@H]2O[C@H](CO)[C@@H](O)[C@H](O)[C@H]2O)c(-c2ccc(O)cc2)oc2cc(O)cc(O)c12 [ASTRAGALIN] | inactive | inactive | 

IC50 (U-87 MG [1]) [µM] | IC50 (U-251) [µM] | IC50 (HCT-15) [µM] | IC50 (SW-620) [µM] | SMILES | inhibition (Staphylococcus aureus) | inhibition (Escherichia coli) | further results
 |  |  |  | COc1cc(/C=C/COC(=O)C(C)C)ccc1OC(C)=O | inactive | inactive | 
 |  |  |  | CCCCCCCC(=O)OC/C=C/c1ccc(OC(=O)CCCCCCC)c(OC)c1 | inactive | inactive | 
 |  |  |  | CC(C)[C@@H](C)/C=C/[C@@H](C)[C@H]1CCC2=C3C=CC4=CC(=O)CC[C@]4(C)[C@H]3CC[C@@]21C | inactive | inactive | 
18.5 | 33.3 | 22.8 | 10.2 | CCCC(=O)OC/C=C/c1ccc(OC(C)=O)c(OC)c1 | inactive | inactive | 
 |  |  |  | O=C(/C=C/c1ccc(O)c(O)c1)O[C@@H]1[C@H](O)C[C@@](O)(C(=O)O)C[C@H]1OC(=O)/C=C/c1ccc(O)c(O)c1 | inactive | inactive | 
10.5 | 45.7 | 17.1 | 7.59 | CCCC(=O)Oc1ccc(/C=C/COC(C)=O)cc1OC | inactive | inactive | 
3.89 | 19.7 | 1.91 | 0.41 | CCCC(=O)c1c(O)cc(O)cc1O[C@@H]1O[C@H](CO)[C@@H](O)[C@H](O)[C@H]1O | inactive | inactive | 
 |  |  |  | CC1=C(C)C(=O)C(CC[C@](C)(O)CCC[C@H](C)CCC[C@H](C)CCCC(C)C)=C(C)C1=O | inactive | inactive | 
 |  |  |  | CCCC(=O)Oc1ccc(/C=C/COC(=O)CC(C)C)cc1OC | inactive | inactive | 
 |  |  |  | CCCCCCCCCCCCCCCCCCCCOC(=O)/C=C/c1ccc(O)cc1 | inactive | inactive | 
 |  |  |  | CCCCC(=O)OC/C=C/c1ccc(OC(=O)CCCC)c(OC)c1 | inactive | inactive | 
 |  |  |  | CCCC(=O)OC/C=C/c1ccc(OC(=O)CC(C)C)c(OC)c1 | inactive | inactive | 
8.02 | 27.8 | 22.5 | 5.85 | C/C(=C\CO)CCC[C@H](C)CCC[C@H](C)CCCC(C)C [TRANS-PHYTOL] | inactive | inactive | 
 |  |  |  | COC(=O)/C=C/c1ccc(O)c(OC)c1 | inactive | inactive | 
5.24 | 26.8 | 15.1 | 5.25 | CCCCCCCCCCCCCCCCCCCCOC(=O)/C=C/c1ccc(O)c(OC)c1 | inactive | inactive | 
0.93 | 2.2 | 1.13 | 1.33 | COc1cccc2c1C(=O)c1c(O)c3c(c(O)c1C2=O)C[C@@](O)(C(=O)CO)C[C@@H]3O[C@H]1C[C@H](N)[C@H](O)[C@H](C)O1 [DOXORUBICIN] | inactive | inactive | Activity (U-87 MG [14]): 20.15%; Activity (U-87 MG [15]): 11.02%; Activity (U-87 MG [16]): 31.17%; viability at 10 µM (U-87 MG [17]): 68.2%; Activity (U-87 MG [18]): 0.6%
 |  |  |  | CCCCCC(=O)OC/C=C/c1ccc(OC(=O)CCCCC)c(OC)c1 | inactive | inactive | 

— ChEMBL document CHEMBL3588768, “Synthesis and bioactivity of tripolinolate A from Tripolium vulgare and its analogs” (Bioorg Med Chem Lett, 2015)
